Screening data (PubChem)
Sampled rows, rich in hits. Any-hit rate of the full collection: about 3.7%.
NPY2 pot ag = human NPY-Y2 potentiation or agonism, primary screen. activation, % at 3.6 µM. cells expressing NPY-Y2, potentiator/agonist read-out. 220,000 compounds, 0.45% hits. AID 1359. P49146; in the data active = activation above about 27%;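 also: cells stimulated with NPY near EC25 plus isoproterenol at EC100; 0% = vehicle plus submaximal agonist and 100% = vehicle plus saturating agonist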
NPY-Y1 antag = NPY-Y1 (human) receptor antagonism; P25929; HEK293-CNG Y1 cells, membrane potential fluorescence; NPY at EC95, then isoproterenol; inhibition, % at 3.6 µM; 200,000 compounds, 1% hits; AID 1040;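 active = inhibition above the campaign mean inhibition of all tested compounds plus 3 SD, cut at about 20% in these data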;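 also: 0% = DMSO wells given NPY plus isoproterenol and 100% = isoproterenol alone without NPY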
Target sequence (P25929 whole entry, looked up): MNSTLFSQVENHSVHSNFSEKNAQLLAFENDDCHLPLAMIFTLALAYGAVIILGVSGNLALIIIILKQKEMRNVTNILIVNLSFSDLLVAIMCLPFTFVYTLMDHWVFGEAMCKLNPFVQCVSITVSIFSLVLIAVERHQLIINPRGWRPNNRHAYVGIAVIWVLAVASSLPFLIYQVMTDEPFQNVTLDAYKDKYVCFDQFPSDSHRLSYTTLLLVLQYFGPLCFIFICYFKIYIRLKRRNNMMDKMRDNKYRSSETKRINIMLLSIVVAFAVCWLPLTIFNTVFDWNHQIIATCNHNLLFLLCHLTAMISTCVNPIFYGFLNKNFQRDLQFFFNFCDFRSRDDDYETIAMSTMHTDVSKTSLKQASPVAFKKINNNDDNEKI
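Test system – HEK293 Y1/CNG channel cell line · Also added – NPY agonist 25 nM, then isoproterenol 1 µM plus Ro 20-1724 25 µM · Compound dosing – one concentration, 3.6 µM, in 0.4% DMSO · Schedule – compound incubation 1 h at room temperature, readout 45 min post-stimulation · Technique – fluorescence, membrane potential probe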
NPY-Y2 antag = NPY-Y2 (human) receptor antagonism; P49146; NPY-Y2 expressing cells, antagonist mode; inhibition, % at 2.7 µM; 140,000 compounds, 0.99% hits; in the data active = inhibition above about 17%;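 also: 0% = vehicle with agonist challenge and 100% = reference antagonist with challenge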
NPY-Y1 PAM-ag = potentiators or agonists of human neuropeptide Y receptor Y1; P25929; NPY-Y1 expressing cells, potentiator/agonist activation; activation, % at 3.6 µM; 220,000 compounds, 0.37% hits; in the data active = activation above about 33%, passing the limit was not always enough;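 also: cells stimulated with NPY at EC10 then isoproterenol at EC100; 0% = low agonist plus stimulus and 100% = saturating agonist plus stimulus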
Furin inhibitor = human furin inhibition; P09958; purified furin, fluorogenic substrate cleavage; inhibition, % at 20 µM or 30 µM; 220,000 compounds, 0.061% hits; in the data active = inhibition above about 25%
KCC2 mod = KCC2 (human) Cl- transport modulation; KCC2 cells, thallium flux FluoZin-2 fluorescence; 190,000 compounds, 2.2% hits; B-score of Tl+ flux slope (higher = more flux/activation; lower = inhibition) at 10 µM; Q9H2X9;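 active = thallium flux slope and its plate-corrected score both differing from the plate sample mean at a set confidence after two filtering rounds, in either direction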;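 also: slope of fluorescence scaled to starting intensity during 10 to 20 s after thallium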
KCC2 sec1 = KCC2 (human) modulation, secondary assay. AID 1713. HEK293-KCC2, thallium flux, FluoZin2 fluorescence; hits give high values. shares compounds with KCC2 mod. 3,700 compounds, 15% hits. normalised thallium flux (F/F0 slope) at 10 µM;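 active = thallium flux slope above the same plate's solvent-only control mean plus 3 SD; inconclusive = the two replicate wells disagree; inactive = no significant difference from solvent-only control wells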
KCC2 bumet counter = thallium flux persisting under bumetanide in KCC2 cells, counter-screen secondary assay. shares compounds with KCC2 mod. HEK293-KCC2 + bumetanide/ouabain, thallium flux FluoZin2; hits give high values. normalized thallium flux at 10 µM. 3,700 compounds, 49% hits;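 active = thallium entry rate above the same plate's blocked-transporter control wells by more than 3 SD; inconclusive = the two repeat wells disagree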;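 also: raw slope of fluorescence over initial fluorescence between 10 and 20 s after thallium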
KCC2 sec2 = KCC2 (human) modulation, second secondary assay; shares compounds with KCC2 mod; HEK293-KCC2, thallium flux FluoZin2 fluorescence; actives lie on both sides; F/F0 rise rate, 10–20 s post-thallium; normalized thallium flux at 10 µM; 3,700 compounds, 23% hits; AID 1715;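 active = thallium flux slope more than 3 SD above or below the plate's solvent-only control mean, mostly below; inconclusive = the two repeat wells disagreed; inactive = no significant shift from solvent-only controls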;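 also: raw slope with 0.1% DMSO as baseline and bumetanide as block control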
HEK counter1 = counter-screen for KCC2 modulators: effect in parental HEK293 cells | shares compounds with KCC2 mod | thallium flux FluoZin2, ouabain; baseline-ratio fluorescence slope, 10–20 s after thallium | thallium flux rate (normalised fluorescence) at 10 µM | 3,700 compounds, 46% hits | AID 1716;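 active = thallium flux rate significantly above the same plate's solvent-only control wells, beyond their mean plus 3 SD; inconclusive = the two replicate wells gave conflicting results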
KCC2 ouabain = confirmation of human KCC2 modulators with ouabain; AID 1717; raw Tl+ flux slope (below DMSO = inhibition, above = activation) at 10 µM; shares compounds with KCC2 mod; HEK293-KCC2, thallium flux FluoZin2 fluorescence; bidirectional: low = inhibitor, high = activator; 3,700 compounds, 48% hits;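 active = thallium flux slope beyond 3 SD from same-plate DMSO control mean in most replicates, usually higher, sometimes lower; inconclusive = repeat tests gave conflicting results; inactive = no significant difference from controls in most replicates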;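 also: slope of initial-normalized fluorescence between seconds 10 and 20 after thallium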
HEK293 Tl flux2 = parental HEK flux effect, counter-screen 2; AID 1718; shares compounds with KCC2 mod; thallium flux slope at 10 µM; 3,700 compounds, 33% hits; HEK293 parental, thallium flux FluoZin-2 fluorescence slope;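 active = thallium flux slope above the same plate's solvent-control mean plus 3 SD in both duplicate wells; inconclusive = duplicate wells that disagreed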;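 also: run without ouabain in cells lacking the KCC2 cotransporter; slope of fluorescence scaled to its starting value between 10 and 20 s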
Starred values were filed as active, the others as inactive; ? = inconclusive; . = no result given.

SMILES	NPY2 pot ag	NPY-Y1 antag	NPY-Y2 antag	NPY-Y1 PAM-ag	Furin inhibitor	KCC2 mod	KCC2 sec1	KCC2 bumet counter	KCC2 sec2	HEK counter1	KCC2 ouabain	HEK293 Tl flux2
Cc1ccc(C)c(N2CCN(C(=O)CCCn3c(=S)[nH]c4cc5c(cc4c3=O)OCO5)CC2)c1	-17.0	5.2	0.4	-3.2	-27.1	3.38*	0.0058	0.0158*	0.0305	0.0101*	?	0.0118
Cc1ccc(/C=N/NC(=O)c2ccoc2C)s1	-11.8	-5.0	1.1	-14.9	1.4	2.01	.	.	.	.	.	.
CCCN1C(=O)C(Cc2nc3ccccc3c(=O)n2-c2ccccc2)c2ccccc21 (stereo unspecified)	-12.5	14.3	5.3	-30.5	-0.4	-0.139	.	.	.	.	.	.
O=C(O)CCCCCN1C(=O)C2CCCCC2C1=O (stereo unspecified)	13.9	4.6	2.6	-4.9	-17.9	-0.557	.	.	.	.	.	.
Cc1ccc(Nc2nnc(SC/C(O)=C(\C#N)c3nc4ccccc4[nH]3)s2)c(C)c1	-2.2	6.2	1.9	3.0	-15.1	-4.24*	?	0.0071	?	?	0.014*	0.0115*
CCOc1cc(/C=N/NC(=O)CCCC(=O)NC2CCCCC2)ccc1O	2.5	-1.3	1.1	16.0	-9.2	0.351	.	.	.	.	.	.
N#CC(C#N)=C(Nc1ccc(F)cc1)SCc1cccc(Br)c1	6.8	20.0	6.9	-25.4	-2.1	-3.69*	0.00654	?	?	0.00963*	0.0146*	0.0106
Cc1cc(NC(=O)CSc2ccc3nnc(-c4ccc(F)cc4)n3n2)no1	3.6	5.1	-0.1	16.5	-31.2	-0.141	.	.	.	.	.	.
Cn1nc(C(=O)Nc2nc3ccc(S(C)(=O)=O)cc3s2)ccc1=O	-2.3	-0.8	1.7	-8.0	-4.1	4.66*	0.0118	0.0207*	0.0324	0.0132*	0.0261	?
O=CNC(n1cnc2c(N3CCOCC3)ncnc21)C(Cl)(Cl)Cl (stereo unspecified)	-7.4	.	.	10.4	-20.9	0.153	.	.	.	.	.	.
CCOc1ccc(C(Nc2ccc(C)cc2)P2(=O)OCCC(C)O2)cc1 (stereo unspecified)	7.5	8.8	5.4	-7.4	-3.2	0.638	.	.	.	.	.	.
C=CCNS(=O)(=O)c1ccc(OCC(=O)OC)cc1	8.0	2.6	-1.1	-8.6	-16.5	0.18	.	.	.	.	.	.
O=C(CSC1=NCCS1)Nc1nc2ccccc2s1	2.5	-0.1	0.6	3.2	-8.9	-1.15	.	.	.	.	.	.
CCOc1ccc(N(CCCCO)C(=S)NC(=O)c2ccc(C)c(Br)c2)cc1	-3.0	4.0	.	-12.6	-7.9	13.5*	0.00755	0.0488*	0.0442*	0.0295*	0.0456*	0.0331*
Cc1ccccc1-n1c(SCC(=O)N/N=C/c2sccc2C)nc2ccccc2c1=O	12.0	-2.9	-1.7	13.3	-7.7	-0.0567	.	.	.	.	.	.
C/C(=N\NC(=O)CNc1cccc(C(F)(F)F)c1)c1cccc(Br)c1	1.3	3.8	3.3	8.4	-24.0	5.45*	0.0101	0.00637	0.0345	0.00741	0.0221	0.0107
Cc1cc(Cl)ccc1OCC(=O)NNC(=O)c1cnccn1	10.9	2.0	.	-16.0	-10.4	9.45*	0.00605	0.0154*	0.0314	0.0153*	?	0.0135*
Cn1cnc([N+](=O)[O-])c1NCc1ccccc1	4.2	.	.	23.1	-12.7	-3.96*	0.00588	0.00483	0.0238*	0.00781	?	0.0103
